# High-throughput results: PubChem, several laboratories
# Rows were chosen to be rich in hits. Some 3.4% of all compounds tested hit in one or more screens of this group.
# TRPML3 agonist – agonists of human TRPML3 channel; 220,000 compounds, 0.29% hits; Q8TDD5; AID 1448; activation, % at 3 µM; HEK293 TRPML3-YFP, Fluo-8 calcium fluorescence; 100% = the carbachol control signal;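 active = activation above its plate's cutoff, the mean activation of the plate's test wells plus 3 SD, cut at about 12% in these data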;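 also: 0% = DMSO only wells and 100% = carbachol wells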
#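 Test system: TRPML3-YFP stable HEK293 cells. Doses: single point at 3 µM. Incubation: dye loading 1 h 37 °C then 30 min ambient, 125 s read. Signal: Fluo-8 calcium dye fluorescence, ex 470-495, em 515-575 nm. Measure: percent activation from peak-to-basal fluorescence ratio, scaled between DMSO and carbachol.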
# TAAR1 antag – human TAAR1 antagonism | inhibition, % at 3 µM | CHO RD-HGA16 TAAR1, Fluo-8 calcium fluorescence, antagonist | Q96RJ0 | 360,000 compounds, 1.5% hits;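 active = inhibition above a per-plate cutoff, the mean inhibition of test compounds on that plate plus 3 SD, cut at about 49% in these data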;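 also: 0% = DMSO plus EC80 beta-PEA response and 100% = DMSO alone without agonist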
# Target sequence (Q96RJ0 whole entry, looked up): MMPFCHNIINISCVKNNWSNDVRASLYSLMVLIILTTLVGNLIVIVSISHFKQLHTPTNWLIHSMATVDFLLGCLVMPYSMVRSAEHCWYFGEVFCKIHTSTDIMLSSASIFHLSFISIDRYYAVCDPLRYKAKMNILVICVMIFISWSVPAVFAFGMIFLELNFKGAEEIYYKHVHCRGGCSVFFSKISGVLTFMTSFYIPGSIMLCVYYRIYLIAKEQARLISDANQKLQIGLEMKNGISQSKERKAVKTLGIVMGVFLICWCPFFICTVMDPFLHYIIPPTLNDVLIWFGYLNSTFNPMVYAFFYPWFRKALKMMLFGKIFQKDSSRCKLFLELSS
#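 Test system – hTAAR1-expressing CHO RD-HGA16 cells, Gα16-coupled · Also added – β-PEA at EC80 concentration, post-compound challenge · Compound – 3 µM, single point · Incubation – dye loading 75 min at 37 °C, then 30 min room temperature · Measured by – Fluo-8 intracellular calcium dye fluorescence, real-time kinetic reads · Benchmarks – vehicle and agonist controls · Replicates – singlicate, one well per test compound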
# TAAR1 agonist – human TAAR1 agonism; Q96RJ0; CHO RD-HGA16 TAAR1, Fluo-8 calcium fluorescence; vehicle wells 0%, saturating PEA agonist 100%; activation, % at 3 µM; 360,000 compounds, 0.99% hits; AID 624467;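 active = activation above the mean activation of all test compounds in the run plus 3 SD, cut at about 38% in these data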
#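 Signal – calcium-sensitive Fluo-8 signal, excitation 470-495, emission 515-575 nm · System – RD-HGA16 (CHO) cells co-expressing Gα16 and hTAAR1 · Incubation – 17-24 h seeding, 75 min 37 °C dye, 30 min RT · Compound dosing – 3 µM single concentration · Repeats – no replicates (n 1)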
# TRPN1 ag – activates the zebrafish TRPN1 channel; AID 1424; HEK293 zebrafish TRPN1-YFP, Fluo-8 calcium fluorescence; 100% = response to 87 µM carbachol; 220,000 compounds, 0.18% hits; activation, % at 3 µM;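 active = activation above its plate's cutoff, the mean activation of test wells on that plate plus 3 SD, cut at about 19% in these data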;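 also: 0% = DMSO alone and 100% = 87 µM carbachol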
#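 Material – zebrafish TRPN1-YFP in HEK293 cells · Doses – 3 µM single point · Schedule – dye 1 h 37 °C plus 30 min RT · Signal – Fluo-8 calcium fluorescence, excitation 470-495 nm, emission 515-575 nm · Read-out – % activation versus carbachol response · Control set – carbachol high, DMSO low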
# LANA-H2A inh – blocks KSHV LANA binding to histone H2A/H2B. cell-free LANA-H2A/H2B peptide, fluorescence polarization. inhibition, % (test concentration not listed). 320,000 compounds, 0.6% hits; in the data active = inhibition mostly above about 10%, no sharp cut-off; inactive = mostly below about 6.7%
# GPR7 antagonist – human neuropeptides B/W receptor 1 antagonism | 290,000 compounds, 1.1% hits | inhibition, % at 4.4 µM | P48145 | AID 1861 | GPR7-expressing cells, fluorescence antagonist assay; in the data active = inhibition above about 16%, passing the limit was not always enough;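 also: cells stimulated with the agonist NPW; 0% = agonist with vehicle and 100% = vehicle without agonist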
# Target sequence (P48145 whole entry, looked up): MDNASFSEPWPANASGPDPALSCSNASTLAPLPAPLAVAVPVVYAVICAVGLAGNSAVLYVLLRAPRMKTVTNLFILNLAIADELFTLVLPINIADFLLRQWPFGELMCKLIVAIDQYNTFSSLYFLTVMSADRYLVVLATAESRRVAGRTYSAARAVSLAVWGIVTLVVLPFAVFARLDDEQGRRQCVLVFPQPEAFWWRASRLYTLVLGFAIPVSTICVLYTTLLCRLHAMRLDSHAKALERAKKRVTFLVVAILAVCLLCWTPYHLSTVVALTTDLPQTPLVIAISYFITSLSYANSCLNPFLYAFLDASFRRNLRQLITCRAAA
# nonsel antag count – counter-screen for TAAR1 antagonists: nonselective antagonists. shares compounds with TAAR1 antag. counterscreen cell line, calcium fluorescence, antagonist mode. inhibition, % at 3 µM. 2,400 compounds, 77% hits. AID 651780; in the data active = inhibition above about 22%;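 also: CHO-Ga16 host cells stimulated with ATP at an EC80 level; 0% = agonist EC80 plus vehicle and 100% = vehicle without agonist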
# TAAR1 ant conf – human TAAR1 antagonism, confirmed. shares compounds with TAAR1 antag. TAAR1-expressing cells, fluorescence antagonist read-out. inhibition, % at 3 µM. 2,400 compounds, 40% hits. AID 651785; in the data active = inhibition above about 49%;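 also: CHO-Ga16 host cells challenged with agonist PEA near its EC80; 0% = agonist at EC80 plus vehicle and 100% = vehicle with no agonist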
# Ga16 nonsel ag – nonselective Ga16 agonism, counter-screen; shares compounds with TAAR1 antag; Ga16-expressing cells, calcium fluorescence, agonist counterscreen; activation, % at 3 µM; 2,400 compounds, 18% hits; in the data active = activation above about 12%;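 also: 0% = vehicle wells and 100% = saturating stimulus response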
# TAAR1 ag count – activates human TAAR1 in antagonist counter-screen | activation, % at 3 µM | shares compounds with TAAR1 antag | AID 651955 | hTAAR1 cell line, fluorescence activation, agonist mode | 2,400 compounds, 2% hits; in the data active = activation above about 37%;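 also: CHO cells stably expressing TAAR1 with calcium dye readout; 0% = DMSO vehicle and 100% = full agonist response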
# * marks the source's active call; other numbers are inactive results; nt = not tested or not shown.
SMILES,TRPML3 agonist,TAAR1 antag,TAAR1 agonist,TRPN1 ag,LANA-H2A inh,GPR7 antagonist,nonsel antag count,TAAR1 ant conf,Ga16 nonsel ag,TAAR1 ag count
O=C(Nc1c(F)cccc1F)c1cnc(N2CCN(c3ccccn3)CC2)c2ccccc12,2,63*,14,-1,-3,-17,35*,60*,7,5
COc1ccc(CCNC(=O)C(=O)NCC2CCCN2S(=O)(=O)c2ccc(OC)cc2)cc1 (stereo not given),nt,74*,18,nt,3,nt,29*,57*,14*,19
Cc1sc2nc(CSCC(=O)Nc3cc(F)ccc3F)[nH]c(=O)c2c1C,nt,14,4,nt,-1,nt,nt,nt,nt,nt
O=C(Nc1ccccc1C(=O)N1CCCCC1)c1cc(F)c(F)cc1Cl,nt,-15,0,nt,-5,13,nt,nt,nt,nt
O=C(CN1c2cccc3cccc(c23)S1(=O)=O)Nc1ccc(F)c(F)c1F,nt,104*,2,nt,-3,nt,9,12,4,5
CCN(Cc1ccccc1)c1ccc(/C=N/NC(=S)NC(C)C)cc1,1,50*,2,2,-1,-6,3,11,3,9
C=CCn1c(SCc2c(C)noc2C)nc2cc(C(=O)O)ccc2c1=O,0,76*,11,0,-4,14,5,3,2,8
O=C(Cc1c[nH]c2ccccc12)Nc1ccc(Nc2cccnc2)c(-c2ccc(Cl)c(Cl)c2)c1,nt,71*,11,nt,nt,nt,38*,56*,9,10
COc1ccc(N(C)S(=O)(=O)c2cccc(C(=O)OCC(=O)Nc3cc(C)ccc3OC)c2)cc1,nt,84*,9,nt,nt,nt,34*,51*,12*,8
CCC(C)n1c(NC(=O)c2ccccc2)c(C#N)c2nc3ccccc3nc21 (stereo not given),0,54*,14,2,-11,11,28*,21,5,0
CCCCn1c(N)c(N(CC(C)C)C(=O)C2=NN(c3ccccc3)C(=O)CC2)c(=O)[nH]c1=O,nt,-24,1,nt,4,nt,nt,nt,nt,nt
O=[N+]([O-])c1ccc(Cc2ccccn2)c([N+](=O)[O-])c1,nt,-2,1,nt,-2,nt,nt,nt,nt,nt
Cc1cc(C)nc(NC(=NCCc2c[nH]c3ccccc23)NC(=O)Nc2ccccc2)n1,0,64*,3,0,-2,-5,30*,54*,5,5
COc1ccc2c(c1)[C@@]1(OCCC=C[C@H]1C)C(=O)N2Cc1ccccc1C(F)(F)F,nt,-49,6,nt,nt,nt,nt,nt,nt,nt
COc1ccc(-c2csc(NC(=O)C3COc4ccccc4O3)n2)cc1OC (stereo not given),0,62*,5,-1,-2,-4,29*,40,7,5
Cc1ccccc1NC(=O)CCN1CCc2ccccc2C1,0,104*,3,2,-1,-1,-6,0,5,9
C(=N/Nc1nc(-c2ccccc2)cc(-c2ccccc2)n1)/c1cccnc1,-1,65*,11,0,-3,-11,31*,53*,4,3
Cc1ccc(S(=O)(=O)N2CCOCC2)cc1NC(=O)COc1ccc(C(=O)c2ccccc2)cc1,nt,82*,23,nt,5,nt,37*,59*,14*,13
CCCN1C(=O)c2n[nH]c(C)c2C1c1ccc(Br)cc1 (stereo not given),nt,6,-1,nt,nt,nt,nt,nt,nt,nt
COc1ccc(OC)c(S(=O)(=O)NCC2CCN(C(=O)C(=O)c3cc4ccccc4o3)CC2)c1,nt,0,2,nt,nt,nt,nt,nt,nt,nt
CN(CC(=O)NCC(=O)Nc1ccc(F)cc1)CC(=O)Nc1ccc(Cl)c(C(F)(F)F)c1,nt,3,1,nt,nt,nt,nt,nt,nt,nt
C=CCOC(=O)C1=C(C)NC(SCC(=O)Nc2nccs2)=C(C#N)C1c1cccs1 (stereo not given),-1,53*,18,-2,3,3,19,38,11,25
COc1ccc(-c2cc(C(=O)N(C)CC(=O)Nc3ccccc3Br)c3ccccc3n2)cc1OC,nt,65*,12,nt,-1,nt,29*,51*,8,6
O=C(c1ccc(CS(=O)Cc2ccccc2Cl)o1)N1CCN(c2ccccn2)CC1 (stereo not given),nt,49*,17,nt,0,13,15,32,8,6
CCCn1cnc2c(SCc3ccccc3Cl)nc(N)nc21,nt,-25,14,nt,nt,nt,nt,nt,nt,nt
SMILES,TRPML3 agonist,TAAR1 antag,TAAR1 agonist,TRPN1 ag,LANA-H2A inh,GPR7 antagonist,nonsel antag count,TAAR1 ant conf,Ga16 nonsel ag,TAAR1 ag count
O=C(N/N=C\c1ccc(COc2ccc([N+](=O)[O-])cc2)o1)c1cccc(Cl)c1,1,56*,16,-1,1,7,26*,42,4,5
Cc1[nH]c(=O)[nH]c(=O)c1CCSSCCc1c(C)[nH]c(=O)[nH]c1=O,nt,-19,3,nt,nt,nt,nt,nt,nt,nt
C[C@@]12C(=O)N(Cc3ccc(-c4ccccc4)cc3)CC(=O)N1[C@H](/C=C/c1ccccc1)[C@@H]1C(=O)N(c3ccccc3)C(=O)[C@@H]12,nt,54*,10,nt,-5,-2,30*,30,3,4
CC(NC(=O)C1CCN(Cc2ccccc2)CC1)c1cccc2ccccc12 (stereo not given),nt,-16,6,nt,nt,nt,nt,nt,nt,nt
Cc1cccc(OCCN2C(=O)C(=O)c3cc(C)ccc32)c1,-1,-7,-1,-1,0,9,nt,nt,nt,nt
COc1cc(OC)c2c(-c3ccccc3)cc(=O)oc2c1C(CCN1CCCCC1)c1ccc(N(C)C)cc1 (stereo not given),nt,nt,nt,nt,-7,nt,nt,nt,nt,nt
COc1cccc(NC(=O)CN(C)C(=O)c2cc(-c3ccccc3)nc3ccc(C)cc23)c1,nt,74*,11,nt,nt,nt,40*,61*,10,7
COC(=O)C1=C(C)N(Cc2ccccc2C(F)(F)F)C(=NCc2ccccc2C(F)(F)F)NC1c1ccc(C(F)(F)F)cc1 (stereo not given),nt,-25,2,nt,nt,nt,nt,nt,nt,nt
